Source: PubChem BioAssay (several laboratories)
Shown are actives, neighbours in structure and some others; about 2.1% of the full set was active somewhere.
PfG6PD inh = PfG6PD (Plasmodium falciparum) enzyme inhibition. AID 504690. PfGluPho enzyme, NADPH resazurin-diaphorase fluorescence. inhibition, % at 20 µM. 350,000 compounds, 0.78% hits;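 active = inhibition reaching at least a set limit at 20 µM in the primary screen, cut at about 59% in these data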;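 note: 0% = DMSO wells with substrate and 100% = DMSO wells lacking glucose-6-phosphate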
Beta2AR agonist = activates human beta-2 adrenergic receptor causing internalization; AID 504454; response, % (concentration not given with the values); Am2.2-beta2AR cells, FAP receptor internalization, flow cytometry; 340,000 compounds, 0.43% hits; P07550;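 active = response above a set limit, near 3 SD of response in nonfluorescent compounds, cut at about 42% in these data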
Cardio protect = modulators protecting cardiomyocytes from myocardial damage | protection from H2O2 cell death, % at 20 µM | 360,000 compounds, 0.63% hits | H9c2 cardiomyocytes, H2O2 injury protection, ATPLite, 2 h;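 active = compounds giving at least 50% protection of heart cells from peroxide-induced death in the single-dose screen, raw or plate-pattern-corrected value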;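 note: 0% = DMSO wells with peroxide and 100% = DMSO wells without peroxide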
UCH37 DUB inh = human UCH37 deubiquitinating enzyme inhibition. AID 588478. 330,000 compounds, 0.33% hits. Q9Y5K5. inhibition, % (concentration not given with the values). purified proteasome/UCH37, Ub-AMC cleavage fluorescence;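 active = mean inhibition over replicate wells above about 20%, limit read from the data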;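 note: 0% = compound-free wells with enzyme and 100% = wells lacking proteasome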
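Reagent: Ub-AMC substrate; assay system: Proteasome-associated human UCH37 deubiquitinase; controls: no-proteasome and no-compound wells; read-out: % inhibition of Ub-AMC cleavage fluorescence; timing: 30 min preincubation with enzyme, 25 min cleavage at room temperature; signal: AMC fluorescence from Ub-AMC cleavage, excitation 355 nm, emission 460 nm; buffer or medium: Tris-HCl pH 7.4 plus ovalbumin, ATP-MgCl2, DTT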
aDG glyco act = alpha-DG glycosylation activation; 360,000 compounds, 0.22% hits; Pro5-aDG cells, alpha-DG glycosylation AlphaScreen (IIH6); 0% Pro5, 100% B10-LARGE cell signal; activation, % at 10 µM;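 active = activation of at least 8% versus controls, or a plate z-score of at least 8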;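 note: Pro5 are CHO cells carrying HIG-tagged alpha-DG that lacks glycosylation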
HKDC1 inh = blocks human hexokinase HKDC1 activity; Q2TB90; recombinant HKDC1, G6PDH/diaphorase resazurin coupled fluorescence; inhibition, % at 20 µM; 340,000 compounds, 0.16% hits;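 active = inhibition above about 35% when tested at 20 µM, limit read from the data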;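 note: plate controls were DMSO wells with enzyme for no effect and DMSO wells lacking enzyme for full effect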
Target sequence (Q2TB90 whole entry, looked up): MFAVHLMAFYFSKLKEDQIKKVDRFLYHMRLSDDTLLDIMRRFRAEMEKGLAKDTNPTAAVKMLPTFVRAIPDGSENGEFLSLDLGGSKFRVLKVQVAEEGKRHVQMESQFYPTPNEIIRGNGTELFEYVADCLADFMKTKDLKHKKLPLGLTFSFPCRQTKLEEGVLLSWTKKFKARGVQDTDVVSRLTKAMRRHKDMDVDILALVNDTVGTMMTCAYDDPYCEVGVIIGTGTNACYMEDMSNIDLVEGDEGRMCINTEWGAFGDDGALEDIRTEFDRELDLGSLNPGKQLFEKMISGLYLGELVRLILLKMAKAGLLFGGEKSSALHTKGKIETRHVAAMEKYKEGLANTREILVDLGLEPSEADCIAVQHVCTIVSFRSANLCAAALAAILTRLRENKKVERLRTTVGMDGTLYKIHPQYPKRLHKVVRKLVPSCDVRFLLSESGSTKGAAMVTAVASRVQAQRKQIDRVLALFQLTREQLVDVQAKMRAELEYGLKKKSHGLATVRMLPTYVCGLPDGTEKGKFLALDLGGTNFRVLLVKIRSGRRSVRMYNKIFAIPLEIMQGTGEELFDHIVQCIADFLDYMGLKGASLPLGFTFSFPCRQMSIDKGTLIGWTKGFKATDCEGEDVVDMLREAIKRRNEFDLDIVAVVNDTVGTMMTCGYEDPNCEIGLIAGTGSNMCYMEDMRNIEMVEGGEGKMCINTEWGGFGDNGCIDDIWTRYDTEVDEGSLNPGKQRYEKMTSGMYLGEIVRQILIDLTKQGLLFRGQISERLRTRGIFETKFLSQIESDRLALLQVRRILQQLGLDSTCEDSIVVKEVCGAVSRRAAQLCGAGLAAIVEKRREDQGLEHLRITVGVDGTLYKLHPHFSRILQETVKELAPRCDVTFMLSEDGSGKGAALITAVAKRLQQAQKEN
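Incubation: 90 min at room temperature in dark / Material: recombinant HKDC1 (HK5) hexokinase enzyme, produced in-house / Quantity: enzyme 5 µg/mL final / Compound: one dose of 20 µM, 1% DMSO / Reagent: glucose and ATP substrates / Buffer or medium: Tris pH 8.0 buffer with MgCl2, Tween-20, BSA, BME / Technique: resorufin fluorescence at 613 nm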
An asterisk follows results filed as active; i = inactive; x = no result shown.

SMILES | PfG6PD inh | Beta2AR agonist | Cardio protect | UCH37 DUB inh | aDG glyco act | HKDC1 inh
COc1cc(CO)cc(-c2cc(CO)cc(OC)c2OC)c1OC | -7 | 13 | -3 | 26* | 0 | -5
C=C(C)Cn1c(SCC(=O)NN=Cc2c(O)ccc3ccccc23)nc2ccccc2c1=O | x | x | x | 2 | x | x
CC(=O)c1ccc(NC(=S)NCCc2ccc(S(N)(=O)=O)cc2)cc1 | -15 | 2 | -4 | x | 0 | 0
CCOC(=O)C1=C(COC(=O)c2cc(OC)c(OC)c(OC)c2)NC(=O)NC1C (stereo not given) | -6 | 4 | 60* | 0 | 0 | 4
Cc1cccn2c(=O)c3cc(C#N)c(=NC(=O)c4cccs4)n(CCCOC(C)C)c3nc12 | -16 | 3 | 57* | -128 | 0 | 6
CC1OC(CC(=O)O)CC2=C1C(=O)c1c(O)cccc1C2=O (stereo not given) | 131* | 75* | -19 | x | -1 | 31
Cc1cc(=O)n2nc(N3CCC(C(=O)N4CCN(Cc5ccccc5)CC4)CC3)sc2n1 | 4 | 1 | -4 | 24* | 0 | 1
COc1cc(C=NNC(=O)c2ccncc2)ccc1OC(C)=O | x | x | x | 7 | x | x
COC(=O)c1cn(CCOc2ccccc2OC)c2ccccc12 | -4 | 0 | -14 | 22* | 0 | -4
Nc1cc(=O)[nH]c(SCC(=O)NC2CCCc3ccccc32)n1 (stereo not given) | 3 | 0 | 4 | 3 | 0 | -9
CC(C)(Oc1ccc(Cl)cc1)C(=O)NN=Cc1cn[nH]c1-c1ccccc1 | x | x | x | -1 | x | x
CC1=CC(=NNC(=O)c2cccs2)CC(C)(C)C1 | x | x | x | -1 | x | x
COc1ccc(NS(=O)(=O)c2cccc(C(=O)NN=C(C)c3cccnc3)c2)cc1 | x | x | x | 1 | x | x
COC(=O)N1C(=O)[C@](c2ccccc2)(C2CCCC2)N1C(=O)OC | -6 | -1 | 80* | 0 | 0 | 6
CC(C)CC(=O)Nc1ccc(C(=O)COC(=O)Cc2n[nH]c(=O)c3ccccc23)cc1 | 3 | 4 | 72* | -9 | 0 | -4
Cc1nn(-c2ccccc2)c(N2CCCC2)c1/C=N/NC(=O)c1cc(-c2cccnc2)nc2ccccc12 | -6 | 16 | 59* | x | -1 | 1
CCOC(=O)N1c2ccccc2Sc2ccccc21 | -8 | 7 | 5 | -1 | 0 | -9
Cc1ccc(S(=O)(=O)NCC(=O)N(c2ccccc2)C(C(=O)NCc2ccccc2)c2ccco2)cc1 (stereo not given) | -3 | 3 | 58* | 0 | 0 | -1
CON=Cc1ccc(N2CCN(C(=O)c3cccc(C(F)(F)F)c3)CC2)c([N+](=O)[O-])c1 | x | x | x | 6 | x | x
Cn1c(NC2CCCCC2)cc(=O)n(C)c1=O | -6 | -4 | -3 | -4 | 0 | -3
Cc1ccc(C(C(=O)NCc2ccc(F)cc2)N(Cc2ccco2)C(=O)c2snc(C(N)=O)c2N)o1 (stereo not given) | 14 | 23 | 40 | -26 | 0 | -1
Cn1c(O)c(N=Nc2nc(-c3ccccc3)cs2)c2ccccc21 | 5 | -1 | 62* | 0 | 0 | 20
O=C(C#Cc1cccc([N+](=O)[O-])c1)c1ccccc1 | x | 88* | -20 | 5 | 0 | x
Cc1ccc(C)c(S(=O)(=O)N2CCCC2CNC(=O)C(=O)NC2CCCC2)c1 (stereo not given) | 4 | 61* | -4 | 0 | 0 | -1
C[C@H](NC(=O)c1nc[nH]c1C(=O)N[C@@H](Cc1ccccc1)C(=O)OCc1ccccc1)C(=O)OC(C)(C)C | 32 | 1 | -6 | 1 | 0 | 2
SMILES | PfG6PD inh | Beta2AR agonist | Cardio protect | UCH37 DUB inh | aDG glyco act | HKDC1 inh
CCn1cc(/C=C/c2cc[n+](C)cc2)c2ccccc21 | -5 | x | -14 | 20* | 0 | 2
Cc1cc(C)nc(SCC(=O)NN=Cc2cccc([N+](=O)[O-])c2)n1 | x | x | x | 2 | x | x
COc1ccc2occ(C(=O)c3coc4ccc(O)c(CN(C)C)c34)c2c1 | 6 | 7 | 61* | 7 | 9.1* | -6
COc1ccc(C=NNC(=O)CNS(=O)(=O)c2ccc(C)cc2)cc1 | x | x | x | 0 | x | x
CCCCn1c(CN2CCN(C(=O)c3ccco3)CC2)nc2c1c(=O)n(C)c(=O)n2C | 7 | -11 | 6 | 5 | 7.9* | -3
CC(C)(C)S(=O)(=O)C(C#N)=NNc1ccc(C#N)cc1 | x | x | x | 10 | x | x
Cc1ccc(N(CCC#N)C(=O)CSc2nc3ccccc3c(=O)[nH]2)cc1 | 11 | 6 | 80* | 5 | 0 | 3
CNC[C@H](CC1CCCCC1)NC[C@H](Cc1ccccc1)NCCC12CC3CC(CC(C3)C1)C2 | -2 | 52* | -11 | 0 | 0 | -6
COc1ccc(Cl)cc1N(CC(=O)NN=Cc1ccc(OCC(N)=O)cc1)S(C)(=O)=O | x | x | x | 4 | x | x
CC(C)(C)OC(=O)N1CCCC1C(=O)NCCc1ccccc1 (stereo not given) | -15 | 55* | 0 | 6 | 0 | 3
O=C(c1ccc([N+](=O)[O-])cc1)N1CCN(C(=O)c2ccco2)CC1 | -9 | -6 | -2 | -1 | 0 | -8
COc1ccc(-c2noc(CCC(=O)NCCCN3CCC(Cc4ccccc4)CC3)n2)cc1 | 0 | 4 | -26 | 2 | 5.5* | -4
COc1ccc(C(=O)c2nccc3cc(OC)c(OC)cc23)cc1OC | 50 | 2 | 8 | 48* | 0 | 20
C/C(=N\Nc1cccc([N+](=O)[O-])c1)c1ccccc1O | 58 | -12 | -16 | x | 1 | -1
Oc1ccc2oc3c(c2c1C=NCc1ccncc1)CCCC3 | -1 | -1 | 67* | 6 | 0 | 5
O=C(CN1CCCCC1)Nc1ccc(S(=O)(=O)N2CCCCCC2)cc1 | -1 | -5 | -3 | 0 | 0 | 5
COc1ccccc1CN(C(=O)CNC(=O)c1ccco1)C(C(=O)NCC1CCCO1)c1ccccc1 (stereo not given) | -6 | 9 | 68* | -1 | 0 | -2
COc1ccc(-c2nnc(-c3cc(OC)c(OC)c(OC)c3)o2)cc1OC | 2 | 10 | 58* | -23 | 0 | -3
Cc1ccc(OCC(=O)NN=Cc2ccc(O)cc2)c([N+](=O)[O-])c1 | x | x | x | 2 | x | x
Cc1cc(C)nc(N/N=C/c2ccccc2OCc2ccc([N+](=O)[O-])cc2)n1 | 4 | 97* | 11 | x | 1 | -5
CC(C)=NNc1cnnc2ccc([N+](=O)[O-])cc12 | x | x | 56* | x | 0 | x
COc1nnc(-c2ccc(C)c(S(=O)(=O)NCCO)c2)c2ccccc12 | -6 | 2 | 62* | -1 | 0 | -3
CCOC(=O)c1nn(-c2cccc(OC)c2)c2nc(Nc3ccccc3)cc(=O)n12 | -1 | 2 | 52* | 1 | 0 | 6
Cc1nc([N+](=O)[O-])c(Br)n1CC(=O)c1ccccc1 | 5 | 13 | -8 | 6 | 0 | 8
COc1cccc(-c2cc(NC=O)c3ncc(-c4cc(OC)c(OC)c(OC)c4)n3c2)c1 | x | x | 8 | x | 0 | x
COc1cccc(-c2ccc(NC(=O)C3CCCN(Cc4cc(C)[nH]n4)C3)cc2)c1 (stereo not given) | 8 | 3 | -2 | x | 0 | -6
